According to ChEMBL document CHEMBL1811775, “Brominated arginine-derived alkaloids from the red sea sponge Suberea mollis” (J Nat Prod, 2011):
≈ marks a conversion by molar mass, not a printed value. Calls of active or inactive are those of the source. The calls are words filed in the database; no cut-off is given here.

Tests used:
Candida albicans [1] = assay: Antifungal activity against Candida albicans ATCC 2091 after 24 hrs by agar diffusion method; format: functional
Summary of the method: (§1)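 Agar cup diffusion against the listed ATCC strains. Each compound was dissolved at 1 mg/mL in DMF, and 100 μL was placed in each cup. Plates were incubated at 37 C for 24 h, and the inhibition zone diameters were measured in mm.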

Klebsiella pneumoniae [2] = assay: Antibacterial activity against Klebsiella pneumoniae ATCC 10032 after 24 hrs by agar diffusion method; format: functional, organism-based; summary of the method: as §1
Staphylococcus aureus [3] = assay: Antibacterial activity against Staphylococcus aureus ATCC 6538P after 24 hrs by agar diffusion method; format: functional; summary of the method: as §1
Escherichia coli = assay: Antibacterial activity against Escherichia coli ATCC 35218 after 24 hrs by agar diffusion method; format: functional; summary of the method: as §1
Pseudomonas aeruginosa [4] = assay: Antibacterial activity against Pseudomonas aeruginosa ATCC 9027 after 24 hrs by agar diffusion method; format: functional, organism-based; summary of the method: as §1
Pseudomonas aeruginosa [5] = assay: Antibacterial activity against Pseudomonas aeruginosa ATCC 9027 at 30 ug/disk after 24 hrs by agar diffusion method; format: functional; conditions: ATCC 9027, 24 h, read-out: IZ
Summary of the method: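 Agar diffusion against P. aeruginosa ATCC 9027, using reference antibiotic disks at 30 μg/disk. Plates incubated at 37 C for 24 h, and the inhibition zone diameter read in mm.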

Klebsiella pneumoniae [6] = assay: Antibacterial activity against Klebsiella pneumoniae ATCC 10032 at 30 ug/disk after 24 hrs by agar diffusion method; format: functional; conditions: ATCC 10032, 24 h, read-out: IZ
Summary of the method: (§2)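 Reference drugs were tested in the same agar diffusion series at the stated loads: chloramphenicol 30 μg/disk, ciprofloxacin 5 μg/disk, erythromycin 15 μg/disk, and clotrimazole 10 mg/mL (100 μL). Plates were read at 37 C for 24 h, and inhibition zones were recorded in mm.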

Staphylococcus aureus [7] = assay: Antibacterial activity against Staphylococcus aureus ATCC 6538P at 30 ug/disk after 24 hrs by agar diffusion method; format: functional; conditions: read-out: IZ; summary of the method: as §2
Pseudomonas aeruginosa [8] = assay: microbe, parasite or virus in culture; conditions: ATCC 9027, 24 h, read-out: IZ
Candida albicans [9] = assay: Antifungal activity against Candida albicans ATCC 2091 at 10 mg/mL after 24 hrs by agar diffusion method; format: functional; conditions: ATCC 2091, 24 h, read-out: IZ; summary of the method: as §2
HeLa = assay: Cytotoxicity against human HeLa cells after 72 hrs by MTT assay; format: functional, cell-based
Summary of the method: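 HeLa cells were plated overnight at 37 C in 5% CO2. Samples were serially diluted 1:4 down the plate, with adriamycin and DMSO as controls. After 72 h, viability was read at 490 nm as MTS reduction to formazan. IC50 (μg/mL) was calculated from the dilution series.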

Staphylococcus aureus [10] = assay: Antibacterial activity against Staphylococcus aureus ATCC 6538P at 15 ug/disk after 24 hrs by agar diffusion method; format: functional; conditions: read-out: IZ; summary of the method: as §2
[11] = test system: Radical scavenging activity; assay: Antioxidant activity assessed as DPPH radical scavenging activity after 30 mins by TLC […] assay; format: functional
Summary of the method: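 TLC autographic DPPH assay. Samples at 1 mg/mL in MeOH were spotted at 6 μg each as 4 mm spots, with vitamin E as the positive control. The plate was sprayed with 0.2% (w/v) DPPH in MeOH, and scavenging spots were read 30 min after spraying.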

Q: How did the Activity (Candida albicans [1]) turn out when `COc1c(Br)cc(/C=C/C(=O)N[C@H](CCCNC(=N)N)C(=O)O)cc1Br` was run?
A: inactive

Q: And the Activity (Klebsiella pneumoniae [2])?
A: inactive

Q: And the Activity (Staphylococcus aureus [3])?
A: inactive

Q: And the Activity (Escherichia coli)?
A: inactive

Q: And the Activity (Pseudomonas aeruginosa [4])?
A: inactive

Q: How did the Activity (Candida albicans [1]) turn out when `COc1ccc(/C=C/C(=O)N[C@H](CCCNC(=N)N)C(=O)O)cc1Br` was run?
A: inactive

Q: What about the Activity (Klebsiella pneumoniae [2]) of the same compound?
A: inactive

Q: And the Activity (Staphylococcus aureus [3])?
A: inactive

Q: What about the Activity (Escherichia coli) of the same compound?
A: inactive

Q: And the Activity (Pseudomonas aeruginosa [4])?
A: inactive

Q: What does the source list for `COC1=C(Br)[C@H](O)[C@@]2(C=C1Br)CC(C(=O)NCCCCNC(=O)C1=NO[C@]3(C=C(Br)C(OC)=C(Br)[C@@H]3O)C1)=NO2` [AEROTHIONIN]?
A: Activity (Candida albicans [1]): inactive; inhibition zone (IZ) (Staphylococcus aureus [3]): 5 mm

Q: Which zone of inhibition at 30 µg/disc (Pseudomonas aeruginosa [5]) does the source give for `O=C(N[C@H](CO)[C@H](O)c1ccc([N+](=O)[O-])cc1)C(Cl)Cl` [CHLORAMPHENICOL] here?
A: 7 mm

Q: What about the zone of inhibition at 30 µg/disc (Klebsiella pneumoniae [6]) of the same compound?
A: 10 mm

Q: What about the zone of inhibition at 30 µg/disc (Staphylococcus aureus [7]) of the same compound?
A: 9 mm

Q: `O=C(O)c1cn(C2CC2)c2cc(N3CCNCC3)c(F)cc2c1=O` [CIPROFLOXACIN] was tested. Which zone of inhibition at 5 µg/disc (Pseudomonas aeruginosa [8]) did it give?
A: 8 mm

Q: For `Clc1ccccc1C(c1ccccc1)(c1ccccc1)n1ccnc1` [CLOTRIMAZOLE], which zone of inhibition at 10000 µg/mL (Candida albicans [9]) is on record?
A: 28 mm

Q: With `NC(=O)CC1(O)C=C(Cl)C(=O)C(Cl)=C1` [DICHLOROVERONGIAQUINOL] as the compound, how does the Activity (Candida albicans [1]) read?
A: inactive

Q: What about the IC50 (HeLa) of the same compound?
A: 13 µg/mL (≈ 55.1 µM)

Q: And the “inhibition zone (IZ)” value (Escherichia coli)?
A: 15 mm

Q: For `CC[C@H]1OC(=O)[C@H](C)[C@@H](O[C@H]2C[C@@](C)(OC)[C@@H](O)[C@H](C)O2)[C@H](C)[C@@H](O[C@@H]2O[C@H](C)C[C@H](N(C)C)[C@H]2O)[C@](C)(O)C[C@@H](C)C(=O)[C@H](C)[C@@H](O)[C@]1(C)O` [ERYTHROMYCIN], which zone of inhibition at 15 µg/disc (Staphylococcus aureus [10]) is on record?
A: 8 mm

Q: For `COC1=C(Br)[C@H](O)[C@@]2(C=C1Br)CC(C(=O)NCCCCNC(=N)N)=NO2` [PUREALDIN L], which Activity (Candida albicans [1]) is on record?
A: inactive

Q: What about the “inhibition zone (IZ)” value (Staphylococcus aureus [3]) of the same compound?
A: 5 mm

Q: How did the “inhibition zone (IZ)” value (Candida albicans [1]) turn out when `COc1ccc(O)c(CC(N)=O)c1Br` [SUBEREAPHENOL] was run?
A: 20 mm

Q: And the Activity [11]?
A: Active

Q: And the IC50 (HeLa)?
A: 19 µg/mL (≈ 73.1 µM)

Q: And the “inhibition zone (IZ)” value (Staphylococcus aureus [3])?
A: 10 mm

Q: And the “inhibition zone (IZ)” value (Escherichia coli)?
A: 18 mm
